Activity calls are given as the source filed them. The calls are words filed in the database; no cut-off is given here.
Tests used:
Mus musculus [1] = assay: Neurotoxicity in Swiss albino CF1 mouse assessed as minimal motor deficit at 30 to 300 mg/kg, ip after 0.5 hrs by rotarod test; type: toxicity, organism-based; parameters: dose 30-300 mg/kg, route intraperitoneal; settings: in vivo
Outline: (§1)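 Mice (male Swiss albino CF-1, groups of 5) were trained on an accelerating rotarod at 10 rpm with a 3.2 cm rod and had to stay on for two consecutive 90 s trials. Trained animals then received 30, 100 or 300 mg/kg i.p. Deficit was inability to stay on the rod for at least 1 min in each of three trials, checked at 0.5 h and 4 h. The value is the minimal dose giving deficit in 50% or more of the animals.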

Mus musculus [2] = assay: Anticonvulsant activity in Swiss albino CF1 mouse assessed as protection against subcutaneous pentylenetetrazole-induced seizures at 30 to 300 mg/kg, ip after 4 hrs postdose; type: functional, organism-based
Outline: (§2)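 Male Swiss albino CF-1 mice, 20–30 g. Compounds were suspended in 0.5% methyl cellulose and given i.p. at 0.01 mL/g, at 30, 100 and 300 mg/kg. MES and sc PTZ seizure tests followed reported procedures at 0.5 h and 4 h post-dose. The value is the minimal dose protecting 50% or more of the animals.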

Mus musculus [3] = assay: Anticonvulsant activity in Swiss albino CF1 mouse assessed as protection against subcutaneous pentylenetetrazole-induced seizures at 30 to 300 mg/kg, ip after 0.5 hrs postdose; type: functional, organism-based; outline: as §2
[4] = Octanol-phosphate buffer partition coefficient, log P of the compound at 5 mg after 24 hrs by UV spectroscopic analysis; type: physicochemical
Outline: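 Octanol/phosphate buffer partition at room temperature. 5 mg of drug was added to 10 mL octanol plus 10 mL buffer and shaken mechanically for 24 h. The mixture was left to equilibrate for 6 h, and the phases were separated and membrane-filtered. Drug in the aqueous phase was quantified by UV spectroscopy.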

Mus musculus [5] = assay: Anticonvulsant activity in Swiss albino CF1 mouse assessed as protection against maximal electroshock-induced seizures at 30 to 300 mg/kg, ip after 0.5 hrs postdose; type: functional, organism-based; outline: as §2
Mus musculus [6] = assay: Neurotoxicity in Swiss albino CF1 mouse assessed as decrease in locomotor activity at 30 mg/kg, ip after 4 hrs postdose; type: toxicity, organism-based; parameters: dose 30 mg/kg, route intraperitoneal; scale not given: the % may be the effect or the level left; settings: in vivo
Outline: (§3)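 Compounds in 30% PEG 200 were given i.p. at 30 mg/kg to male Swiss albino CF-1 mice. Locomotor activity was scored digitally in an actophotometer for 10 min, 24 h before dosing and again 0.5 h and 4 h after. The value is the % decrease against the pre-treatment score, as mean ± SEM, with Student's t test at p < 0.05.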

Mus musculus [7] = assay: Neurotoxicity in Swiss albino CF1 mouse assessed as decrease in locomotor activity at 30 mg/kg, ip after 0.5 hrs postdose; type: toxicity, organism-based; parameters: dose 30 mg/kg, route intraperitoneal; scale not given: the % may be the effect or the level left; settings: in vivo; outline: as §3
Mus musculus [8] = assay: Neurotoxicity in ip dosed Swiss albino CF1 mouse assessed as minimum dose required to produce minimal motor deficit after 4 hrs by rotarod test; type: toxicity, organism-based; settings: in vivo; outline: as §1
Mus musculus [9] = assay: Anticonvulsant activity in ip dosed Swiss albino CF1 mouse assessed as protection against maximal electroshock-induced seizures after 4 hrs; type: functional; settings: read-out: MED; outline: as §2
Mus musculus [10] = assay: Anticonvulsant activity in ip dosed Swiss albino CF1 mouse assessed as protection against maximal electroshock-induced seizures after 0.5 hrs; type: functional; settings: read-out: MED; outline: as §2
Mus musculus [11] = assay: Neurotoxicity in Swiss albino CF1 mouse assessed as minimal motor deficit at 30 to 300 mg/kg, ip after 4 hrs by rotarod test; type: toxicity, organism-based; parameters: dose 30-300 mg/kg, route intraperitoneal; settings: in vivo; outline: as §1
Mus musculus [12] = assay: Anticonvulsant activity in ip dosed Swiss albino CF1 mouse assessed as protection against subcutaneous pentylenetetrazole-induced seizures after 0.5 hrs; type: functional; settings: Swiss albino CF1, 0.5 h, read-out: MED; outline: as §2
Mus musculus [13] = assay: Neurotoxicity in ip dosed Swiss albino CF1 mouse assessed as minimum dose required to produce minimal motor deficit after 0.5 hrs by rotarod test; type: toxicity, organism-based; settings: in vivo; outline: as §1
Mus musculus [14] = assay: Anticonvulsant activity in ip dosed Swiss albino CF1 mouse assessed as protection against subcutaneous pentylenetetrazole-induced seizures after 4 hrs; type: functional; settings: Swiss albino CF1, 4 h, read-out: MED; outline: as §2
Mus musculus [15] = assay: Anticonvulsant activity in Swiss albino CF1 mouse assessed as protection against maximal electroshock-induced seizures at 30 to 300 mg/kg, ip after 4 hrs postdose; type: functional, organism-based; outline: as §2

logP at 24 h [4] | Compound | Activity (Mus musculus [1]) | Activity (Mus musculus [2]) | Activity (Mus musculus [3]) | Activity (Mus musculus [5]) | Activity (Mus musculus [6]) [%] | Activity (Mus musculus [7]) [%] | MTC (Mus musculus [8]) [mg/kg] | minimal effective dose (Mus musculus [9]) [mg/kg] | minimal effective dose (Mus musculus [10]) [mg/kg] | Activity (Mus musculus [11]) | minimal effective dose (Mus musculus [12]) [mg/kg] | MTC (Mus musculus [13]) [mg/kg] | minimal effective dose (Mus musculus [14]) [mg/kg] | Activity (Mus musculus [15])
2.15 | O=C(CN1C(=O)c2ccccc2C1=O)NN1C(=O)CSC1c1cccs1 (centres undefined) | Non-toxic | inactive | inactive | inactive | 71.73 | 63.04 | 100 | 100 |  |  |  |  |  | 
1.25 | O=C(CN1C(=O)c2ccccc2C1=O)NN1C(=O)CSC1c1cccnc1 (centres undefined) | Non-toxic | inactive | inactive |  | 24.01 | 18.03 |  | 300 | 100 | Non-toxic |  |  |  | 
3.65 | O=C(CN1C(=O)c2ccccc2C1=O)NN1C(=O)CSC1/C=C/c1ccccc1 (centres undefined) | Non-toxic | inactive |  |  | 66.5 | 5.66 |  | 300 | 300 | Non-toxic | 300 |  |  | 
2.4 | O=C(CN1C(=O)c2ccccc2C1=O)NN1C(=O)CSC1c1ccc(O)cc1 (centres undefined) |  | inactive | inactive |  | 43.34 | 68.37 | 300 | 100 | 30 |  |  | 300 |  | 
3.21 | O=C(CN1C(=O)c2ccccc2C1=O)NN1C(=O)CSC1c1ccc(Cl)cc1 (centres undefined) |  | inactive |  |  | 16.13 | 50.83 |  | 300 | 300 | Non-toxic | 300 | 300 |  | 
1.46 | O=C(CN1C(=O)c2ccccc2C1=O)NN1C(=O)CSC1c1ccccc1O (centres undefined) |  | inactive | inactive |  | 36.91 | 32.63 | 100 | 100 | 100 |  |  | 100 |  | 
2.97 | Cc1ccc(C2SCC(=O)N2NC(=O)CN2C(=O)c3ccccc3C2=O)cc1 (centres undefined) | Non-toxic |  |  |  | 68.16 | 25.94 |  | 30 | 30 | Non-toxic | 100 |  | 300 | 
2.23 | O=C(CN1C(=O)c2ccccc2C1=O)NN1C(=O)CSC1c1ccccc1 (centres undefined) |  |  |  |  | 64.26 | 50 | 30 | 100 | 100 |  | 100 | 30 | 300 | 
1.59 | O=C(CN1C(=O)c2ccccc2C1=O)NN1C(=O)CSC1c1c[nH]c2ccccc12 (centres undefined) | Non-toxic | inactive |  |  | 25.84 | 9.95 |  | 300 | 300 | Non-toxic | 300 |  |  | 
1.13 | O=C(CN1C(=O)c2ccccc2C1=O)NN1C(=O)CSC1c1ccco1 (centres undefined) | Non-toxic | inactive | inactive |  | 11.64 | 5.14 |  |  | 100 | Non-toxic |  |  |  | inactive

Further lines, the molecule ahead of its results:

Compound | logP at 24 h [4] | Activity (Mus musculus [1]) | Activity (Mus musculus [2]) | Activity (Mus musculus [3]) | Activity (Mus musculus [5]) | Activity (Mus musculus [6]) [%] | Activity (Mus musculus [7]) [%] | MTC (Mus musculus [8]) [mg/kg] | minimal effective dose (Mus musculus [9]) [mg/kg] | minimal effective dose (Mus musculus [10]) [mg/kg] | Activity (Mus musculus [11]) | minimal effective dose (Mus musculus [12]) [mg/kg] | MTC (Mus musculus [13]) [mg/kg] | minimal effective dose (Mus musculus [14]) [mg/kg] | Activity (Mus musculus [15])
O=C1NC(=O)C(c2ccccc2)(c2ccccc2)N1 [PHENYTOIN] |  |  |  |  |  | 18.57 | 33.9 | 100 | 30 | 30 |  |  | 100 |  | 
CN(C)c1ccc(C2SCC(=O)N2NC(=O)CN2C(=O)c3ccccc3C2=O)cc1 (centres undefined) | 2.84 | Non-toxic |  |  |  | 44.08 | 9.78 |  | 300 | 300 | Non-toxic | 300 |  | 300 | 
COc1ccc(C2SCC(=O)N2NC(=O)CN2C(=O)c3ccccc3C2=O)cc1 (centres undefined) | 1.97 |  | inactive | inactive |  | 14.93 | 3.25 | 300 | 100 | 100 |  |  | 300 |  | 
O=C(CN1C(=O)c2ccccc2C1=O)NN1C(=O)CSC1c1ccc(Cl)cc1Cl (centres undefined) | 2.54 |  |  |  | inactive | 25.55 | 63.73 |  | 30 |  | Non-toxic | 100 | 300 | 100 | 
COc1ccc(C2SCC(=O)N2NC(=O)CN2C(=O)c3ccccc3C2=O)cc1OC (centres undefined) | 2.78 | Non-toxic |  |  |  | 27.95 | 20.25 |  | 300 | 300 | Non-toxic | 100 |  | 300 | 
CCCC(CCC)C(=O)[O-].[Na+] [VALPROATE SODIUM] |  | Non-toxic | inactive |  |  |  |  |  |  |  | Non-toxic | 300 |  |  | 
COc1cc(C2SCC(=O)N2NC(=O)CN2C(=O)c3ccccc3C2=O)ccc1O (centres undefined) | 1.31 | Non-toxic |  |  |  | 7.31 | 38.13 |  | 100 | 30 | Non-toxic | 300 |  | 300 | 
O=C(CN1C(=O)c2ccccc2C1=O)NN1C(=O)CSC1c1c(F)cccc1Cl (centres undefined) | 3.79 | Non-toxic |  |  |  | 30.18 | 12.01 |  | 100 | 100 | Non-toxic | 300 |  | 300 | 

Reference: ChEMBL document CHEMBL1909502, “Design and synthesis of 2-(1, 3-dioxoisoindolin-2-yl)-N-(4-oxo-2-substitutedthiazolidin-3-yl) acetamide derivatives as potential anticonvulsant agents” (Eur J Med Chem, 2011)
